Experimental data reported in ChEMBL document CHEMBL1152859, “The novel phosphoramidate derivatives of NSAID 3-hydroxypropylamides: synthesis, cytostatic and antiviral activity evaluations” (Eur J Med Chem, 2009).
The source made the active and inactive calls. The calls are words filed in the database; no cut-off is given here.

Columns and labels:
L1210 = assay: Cytostatic activity against mouse L1210 cells after 48 hrs by MTT assay; type: functional, cell-based; conditions: L1210, 48 h
[1] = Cytostatic activity against human Molt4/C8 cells after 72 hrs by MTT assay; type: functional, cell-based; conditions: MOLT-4, 72 h
CCRF-CEM = assay: Cytostatic activity against human CEM cells after 72 hrs by MTT assay; type: functional, cell-based
HeLa = assay: Cytostatic activity against human HeLa cells after 72 hrs by MTT assay; type: functional, cell-based
Procedure, shortened: (§1)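 Monolayer cells were grown in DMEM with 10% FBS, 2 mM L-glutamine, penicillin and streptomycin at 37 °C under 5% CO2. They were seeded on day 0 at 1 × 10⁴ to 3 × 10⁴ cells/ml and exposed to five 10-fold dilutions (10⁻⁸ to 10⁻⁴ M) for 72 h, with a solvent control. Read-out was MTT. Quadruplicates in three experiments (WI 38: one experiment). IC50 by linear regression of percentage-of-growth.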

MIA PaCa-2 = assay: Cytostatic activity against human MIAPaCa2 cells after 72 hrs by MTT assay; type: functional, cell-based; conditions: MIA PaCa-2, 72 h; procedure, shortened: as §1
SW-620 = assay: Cytostatic activity against human SW620 cells after 72 hrs by MTT assay; type: functional, cell-based; conditions: SW-620, 72 h; procedure, shortened: as §1
MCF7 = assay: Cytostatic activity against human MCF7 cells after 72 hrs by MTT assay; type: functional, cell-based; conditions: MCF7, 72 h; procedure, shortened: as §1
NCI-H460 = assay: Cytostatic activity against human H460 cells after 72 hrs by MTT assay; type: functional, cell-based; conditions: NCI-H460, 72 h; procedure, shortened: as §1
[2] = system: Human immunodeficiency virus 1; assay: Antiviral activity against HIV1 3B infected in human CEM cells assessed as inhibition of virus-induced cytopathicity; type: functional, organism-based; conditions: CCRF-CEM
[3] = system: Human immunodeficiency virus 2; assay: Antiviral activity against HIV2 ROD infected in human CEM cells assessed as inhibition of virus-induced cytopathicity; type: functional, organism-based; conditions: CCRF-CEM
Human alphaherpesvirus 1 = assay: Antiviral activity against Herpes simplex virus 1 infected in HEL cells assessed as inhibition of virus-induced cytopathicity; type: functional, organism-based
Human alphaherpesvirus 2 = assay: Antiviral activity against Herpes simplex virus 2 infected in HEL cells assessed as inhibition of virus-induced cytopathicity; type: functional, organism-based
Vaccinia virus = assay: Antiviral activity against Vaccinia virus infected in HEL cells assessed as inhibition of virus-induced cytopathicity; type: functional, organism-based; conditions: Orthopoxvirus vaccinia
Procedure, shortened: (§2)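 Cell cultures were exposed for 2 h to 100 CCID50 of virus, and residual virus was then removed. Infected cells were further incubated with medium containing varying compound concentrations for 3 days at 37 °C. Virus-induced cytopathogenicity was scored microscopically. EC50 is the concentration giving a 50% reduction of cytopathogenicity.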

Human alphaherpesvirus 3 = assay: Antiviral activity against Varicella-Zoster virus infected in HEL cells assessed as inhibition of virus-induced cytopathicity; type: functional, organism-based
Cytomegalovirus = assay: Antiviral activity against Cytomegalovirus infected in HEL cells assessed as inhibition of virus-induced cytopathicity; type: functional, organism-based
Procedure, shortened: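 Confluent HEL fibroblasts were infected with CMV strains Davis and AD-169 at 100 PFU per well for 2 h, then virus was removed. Graded concentrations were added in duplicate and cultures kept 7 days at 37 °C. Cytopathogenicity was scored microscopically after ethanol fixation and Giemsa staining. EC50 is the 50% reduction.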

[4] = system: Vesicular stomatitis virus; assay: Antiviral activity against Vesicular stomatitis virus infected in HEL cells assessed as inhibition of virus-induced cytopathicity; type: functional, organism-based; procedure, shortened: as §2
Human respirovirus 3 = assay: Antiviral activity against Parainfluenza-3 virus infected in african green monkey Vero cells assessed as inhibition of virus-induced cytopathicity; type: functional, organism-based
Procedure, shortened: (§3)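 Cells were infected with 100 CCID50 of virus for 2 h, then residual virus was removed. Medium with graded compound concentrations was added and cultures were kept 3 days at 37 °C. Cytopathogenicity was scored microscopically. EC50 is the concentration reducing virus-induced cytopathogenicity by 50%.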

[5] = system: Mammalian orthoreovirus 1; assay: Antiviral activity against Reovirus 1 infected in african green monkey Vero cells assessed as inhibition of virus-induced cytopathicity; type: functional, organism-based; procedure, shortened: as §3
Sindbis virus = assay: Antiviral activity against Sindbis virus infected in african green monkey Vero cells assessed as inhibition of virus-induced cytopathicity; type: functional, organism-based; procedure, shortened: as §3
Coxsackievirus B4 [6] = assay: Antiviral activity against Coxsackievirus B4 infected in african green monkey Vero cells assessed as inhibition of virus-induced cytopathicity; type: functional, organism-based; procedure, shortened: as §3
Punta Toro virus = assay: Antiviral activity against Punta Toro virus infected in african green monkey Vero cells assessed as inhibition of virus-induced cytopathicity; type: functional, organism-based; procedure, shortened: as §3
[7] = system: Respiratory syncytial virus; assay: Antiviral activity against Respiratory syncytial virus infected in human HeLa cells assessed as inhibition of virus-induced cytopathicity; type: functional, organism-based; procedure, shortened: as §3
[8] = system: Vesicular stomatitis virus; assay: Antiviral activity against Vesicular stomatitis virus infected in human HeLa cells assessed as inhibition of virus-induced cytopathicity; type: functional, organism-based; procedure, shortened: as §2
Coxsackievirus B4 [9] = assay: Antiviral activity against Coxsackievirus B4 infected in human HeLa cells assessed as inhibition of virus-induced cytopathicity; type: functional, organism-based; procedure, shortened: as §3
[10] = Cytostatic activity against human WI38 cells after 72 hrs by MTT assay; type: ADME, cell-based; conditions: WI-38, 72 h; procedure, shortened: as §1

Row | SMILES | IC50 (L1210) [µM] | IC50 [1] [µM] | IC50 (CCRF-CEM) [µM] | IC50 (HeLa) [µM] | IC50 (MIA PaCa-2) [µM] | IC50 (SW-620) [µM] | IC50 (MCF7) [µM] | IC50 (NCI-H460) [µM] | Activity [2] | Activity [3] | Activity (Human alphaherpesvirus 1) | Activity (Human alphaherpesvirus 2) | Activity (Vaccinia virus) | Activity (Human alphaherpesvirus 3) | Activity (Cytomegalovirus) | Activity [4] | Activity (Human respirovirus 3) | Activity [5] | Activity (Sindbis virus) | Activity (Coxsackievirus B4 [6]) | further results
1 | O=C(Cc1ccccc1Nc1c(Cl)cccc1Cl)NCCCO | 200 | 215 | 212 | 46 | 54 | 36 | 39 | 68 | inactive | inactive | inactive | inactive | inactive | inactive | inactive | inactive | inactive | inactive | inactive | inactive | Activity (Punta Toro virus): inactive; Activity [7]: inactive; Activity [8]: inactive; Activity (Coxsackievirus B4 [9]): inactive
2 | CC(C)Cc1ccc(C(C)C(=O)NCCCO)cc1 (stereo not given) | 213 | 93 | 55 | > 100 | ≥ 100 | > 100 | > 100 | > 100 | inactive | inactive | inactive | inactive | inactive | inactive | inactive | inactive | inactive | inactive | inactive | inactive | Activity (Punta Toro virus): inactive; Activity [7]: inactive; Activity [8]: inactive; Activity (Coxsackievirus B4 [9]): inactive
3 | COC(=O)[C@H](C)NP(=O)(OCCCNC(=O)C(C)c1cccc(C(=O)c2ccccc2)c1)Oc1ccc(Cl)cc1 (stereo not given in full) | 44 | 40 | 40 | 19 | 14 | 17 | 14 | 18 | inactive | inactive | inactive | inactive | inactive | inactive | inactive | inactive | inactive | inactive | inactive | inactive | IC50 [10]: 30 µM; Activity (Punta Toro virus): inactive; Activity [7]: inactive; Activity [8]: inactive; Activity (Coxsackievirus B4 [9]): inactive
4 | CC(C(=O)NCCCO)c1cccc(C(=O)c2ccccc2)c1 (stereo not given) | 273 | 97 | 71 | > 100 | > 100 | > 100 | > 100 | > 100 | inactive | inactive | inactive | inactive | inactive | inactive | inactive | inactive | inactive | inactive | inactive | inactive | Activity (Punta Toro virus): inactive; Activity [7]: inactive; Activity [8]: inactive; Activity (Coxsackievirus B4 [9]): inactive
5 | COC(=O)[C@H](C)NP(=O)(OCCCNC(=O)Cc1c(C)n(C(=O)c2ccc(Cl)cc2)c2ccc(OC)cc12)Oc1ccc(Cl)cc1 (stereo not given in full) | 24 | 28 | 11 | 17 | 8 | 15 | 16 | 18 | inactive | inactive | inactive | inactive | inactive | inactive | inactive | inactive | inactive | inactive | inactive | inactive | IC50 [10]: 16 µM; Activity (Punta Toro virus): inactive; Activity [7]: inactive; Activity [8]: inactive; Activity (Coxsackievirus B4 [9]): inactive
6 | COc1ccc2c(c1)c(CC(=O)NCCCO)c(C)n2C(=O)c1ccc(Cl)cc1 | 179 | 113 | 78 | 26 | 44 | 47 | 22 | > 100 | inactive | inactive | inactive | inactive | inactive | inactive | inactive | inactive | inactive | inactive | inactive | inactive | Activity (Punta Toro virus): inactive; Activity [7]: inactive; Activity [8]: inactive; Activity (Coxsackievirus B4 [9]): inactive
7 | COC(=O)[C@H](C)NP(=O)(OCCCNC(=O)C(C)c1ccc(CC(C)C)cc1)Oc1ccc(Cl)cc1 (stereo not given in full) | 64 | 48 | 90 | 15 | 13 | 21 | 14 | 19 | inactive | inactive | inactive | inactive | inactive | inactive | inactive | inactive | inactive | inactive | inactive | inactive | IC50 [10]: 21 µM; Activity (Punta Toro virus): inactive; Activity [7]: inactive; Activity [8]: inactive; Activity (Coxsackievirus B4 [9]): inactive
8 | COC(=O)[C@H](C)NP(=O)(OCCCNC(=O)C(C)c1cccc(Oc2ccccc2)c1)Oc1ccc(Cl)cc1 (stereo not given in full) | 24 | 39 | 38 | 6 | 5 | 7 | 12 | 13 | inactive | inactive | inactive | inactive | inactive | inactive | inactive | inactive | inactive | inactive | inactive | inactive | IC50 [10]: 20 µM; Activity (Punta Toro virus): inactive; Activity [7]: inactive; Activity [8]: inactive; Activity (Coxsackievirus B4 [9]): inactive
9 | CC(C(=O)NCCCO)c1cccc(Oc2ccccc2)c1 (stereo not given) | 230 | 99 | 71 | > 100 | > 100 | > 100 | > 100 | > 100 | inactive | inactive | inactive | inactive | inactive | inactive | inactive | inactive | inactive | inactive | inactive | inactive | Activity (Punta Toro virus): inactive; Activity [7]: inactive; Activity [8]: inactive; Activity (Coxsackievirus B4 [9]): inactive
